From ChEMBL document CHEMBL1121793, “Biological effects of modified colchicines. Improved preparation of 2-demethylcolchicine, 3-demethylcolchicine, and (+)-colchicine and reassignment of the position of the double bond in dehydro-7-deacetamidocolchicines” (J Med Chem, 1981)
Calls of active or inactive are those of the source. The calls are words filed in the database; no cut-off is given here.

Assays:
P388 [1] = experiment: The compound was tested for its potency against lymphocytic leukemia P388 screen in mice.; format: functional, Mus musculus
Mus musculus [2] = experiment: Toxicity found after a single im injection. The total number of deaths were counted after 7 days and LD50 was determined by probit analysis; 28.6-63.9; format: functional
Method in brief: (§1)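 NIH general purpose mice (ca. 20 g), ten per dose level, usually ≥5 dose levels; single im injection in Emulphor EL-620 mixture, vehicle-only group of ten as control. Survivors counted at day 7; LD50 with 95% confidence interval by probit analysis, converted to μmol/kg.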

Mus musculus [3] = species on record: Mus musculus; experiment: Dose of compound which caused an average weight loss >3g in a set of mice or the death of one or more of the mice in the set in the P388 NCI screen.; format: functional
Method in brief: (§2)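 P388 leukemia-bearing mice, 20–22 g; one im injection daily for 9 days, compound in hydroxypropylcellulose suspension or aqueous solution. Toxic dose = lowest dose level at which ≥1 mouse died on or by day 5, or group mean weight loss >3 g; converted to μmol/kg.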

P388 [4] = experiment: The compound was tested for its potency against lymphocytic leukemia P388 screen in mice; Inactive.; format: functional, cell-based; settings: Mus musculus
P388 [5] = settings: Mus musculus
Mus musculus [6] = experiment: (§3) Toxicity found after a single im injection. The total number of deaths were counted after 7 days and LD50 was determined by probit analysis.; format: functional; method in brief: as §1
Mus musculus [7] = experiment: Toxicity found after a single im injection. The total number of deaths were counted after 7 days and LD50 was determined by probit analysis; 6.4-11.8; format: functional; method in brief: as §1
Mus musculus [8] = experiment: Toxicity found after a single im injection. The total number of deaths were counted after 7 days and LD50 was determined by probit analysis; 101.5-317.8; format: functional; method in brief: as §1
Mus musculus [9] = experiment: Toxicity found after a single im injection. The total number of deaths were counted after 7 days and LD50 was determined by probit analysis; 2.5-4.0; format: functional; method in brief: as §1
Mus musculus [10] = species on record: Mus musculus; experiment: Dose of compound which caused an average weight loss >3g in a set of mice or the death of one or more of the mice in the set in the P388 NCI screen; format: functional; method in brief: as §2
[11] = as §3; format: organism-based; settings: mouse, in vivo, read-out: Toxicity; method in brief: as §1
Mus musculus [12] = experiment: Toxicity found after a single im injection. The total number of deaths were counted after 7 days and LD50 was determined by probit analysis; 82.9-163.4; format: functional; method in brief: as §1
Mus musculus [13] = experiment: Toxicity found after a single im injection. The total number of deaths were counted after 7 days and LD50 was determined by probit analysis; 0.9-1.3; format: functional; method in brief: as §1
Mus musculus [14] = experiment: Toxicity found after a single im injection. The total number of deaths were counted after 7 days and LD50 was determined by probit analysis; 2.4-5.1; format: functional; method in brief: as §1

Row | Structure (SMILES) | Potency (P388 [1]) | Toxicity (Mus musculus [3]) | Potency (P388 [5]) | also measured
1 | COc1cc2c(c(OC)c1O)-c1ccc(OC)c(=O)cc1[C@@H](NC(C)=O)CC2 [2-DESMETHYLCOLCHICIN] | 13.8 µM/kg | 51.9 µM/kg |  | Toxicity (Mus musculus [2]): 42.9 µM/kg
2 | COc1cc2c(c(OC)c1OC)-c1ccc(=O)c(OC)cc1[C@@H](N(C)C)CC2 |  |  |  | Potency (P388 [4]): inactive
3 | COc1cc2c(c(OC)c1OC)-c1ccc(=O)c(OC)cc1[C@@H](NC(=O)C(F)(F)F)CC2 |  |  | inactive | 
4 | COc1cc2c(c(O)c1OC)-c1ccc(OC)c(=O)cc1[C@@H](NC(C)=O)CC2 | 86 µM/kg | 103.9 µM/kg |  | Toxicity (Mus musculus [6]): >520 µM/kg
5 | COc1cc2c(c(O)c1OC)-c1ccc(SC)c(=O)cc1[C@@H](NC(C)=O)CC2 |  |  | inactive | 
6 | COc1cc2c(c(OC)c1OC)-c1ccc(OC)c(=O)cc1[C@@H](N(C)C(=O)C(F)(F)F)CC2 | 1.5 µM/kg | 5.4 µM/kg |  | Toxicity (Mus musculus [7]): 8.8 µM/kg
7 | COc1cc2c(c(OC)c1OC)-c1ccc(OC)c(=O)cc1[C@@H](N(C)C=O)CC2 | 1.7 µM/kg | 6.3 µM/kg |  | Toxicity (Mus musculus [8]): 179.7 µM/kg
8 | COc1cc2c(c(OC)c1OC)-c1ccc(OC)c(=O)cc1[C@@H](NC(C)=O)CC2 [COLCHICINE] | 0.4 µM/kg | 2.5 µM/kg |  | Toxicity (Mus musculus [9]): 3 µM/kg
9 | COc1cc2c(c(OC(C)=O)c1OC)-c1ccc(OC)c(=O)cc1[C@@H](NC(C)=O)CC2 |  | 46.8 µM/kg | inactive | Toxicity (Mus musculus [6]): 205.9 µM/kg
10 | COc1cc2c(c(OC)c1OC)-c1ccc(OC)c(=O)cc1[C@@H](N(C)Cc1ccccc1O)CC2 [SPECIOSINE] | 22 µM/kg |  |  | Toxicity (Mus musculus [10]): 83.9 µM/kg; LD50 at 168 h [11]: 296 µmol/kg
11 | COc1cc2c(c(OC)c1OC)-c1ccc(=O)c(OC)cc1[C@@H](N(C)C(C)=O)CC2 |  |  | inactive | 
12 | COc1cc2c(c(OC)c1OC)-c1ccc(OC)c(=O)cc1[C@@H](N(C)C)CC2 | 68 µM/kg |  |  | Toxicity (Mus musculus [10]): 51.9 µM/kg; LD50 at 168 h [11]: 520 µmol/kg
13 | COC1=CC=C2C(=C(NC(C)=O)CCc3cc(OC)c(OC)c(OC)c32)CC1=O |  |  | inactive | 
14 | CN[C@H]1CCc2cc(OC)c(OC)c(OC)c2-c2ccc(=O)c(O)cc21 |  |  | inactive | 
15 | COc1cc2c(c(OC)c1OC)-c1ccc(OC)c(=O)cc1CC=C2 | 15.9 µM/kg |  |  | Toxicity (Mus musculus [10]): 29.4 µM/kg; LD50 at 168 h [11]: ~300 µmol/kg
16 | COc1cc2c(c(OC)c1OC)-c1ccc(OC)c(=O)cc1[C@H](NC(C)=O)CC2 |  |  |  | Toxicity (Mus musculus [12]): 122.6 µM/kg
17 | COc1cc2c(c(OC)c1OC)-c1ccc(OC)c(=O)cc1[C@@H](NC(=O)C(F)(F)F)CC2 | 0.4 µM/kg | 0.9 µM/kg |  | Toxicity (Mus musculus [13]): 1.1 µM/kg
18 | CN[C@H]1CCc2cc(OC)c(OC)c(OC)c2-c2ccc(OC)c(=O)cc21 [DEMECOLCINE] | 10.8 µM/kg | 21.6 µM/kg |  | 
19 | COc1c(O[C@H]2O[C@H](CO)[C@@H](O)[C@H](O)[C@H]2O)cc2c(c1OC)-c1ccc(OC)c(=O)cc1C(NC(C)=O)CC2 (some centres not stated) |  |  | inactive | 
20 | COc1cc2c(c(OC)c1OC)-c1ccc(=O)c(OC)cc1[C@@H](N(C)C=O)CC2 |  |  | inactive | 
21 | COc1cc2c(c(OC)c1OC)-c1ccc(OC)c(=O)cc1C(=O)CC2 | 9.6 µM/kg | 28.1 µM/kg |  | 
22 | COc1cc2c(c(OC)c1OC)-c1ccc(OC)c(=O)cc1[C@@H](N(C)C(C)=O)CC2 | 0.4 µM/kg | 3 µM/kg |  | Toxicity (Mus musculus [14]): 3.6 µM/kg
23 | COc1cc2c(c(OC)c1OC)-c1ccc(=O)c(OC)cc1CC=C2 |  |  |  | Potency (P388 [4]): inactive
